Laboratory results: article PMC3178989 (Indian Journal of Pharmaceutical Sciences, 2010)
Values after ≈ are worked out from the molar mass of the structure shown.

system: Herpes simplex virus-1 TK- KOS ACVr; assay: microbe, parasite or virus in culture; assay type: cell-based; conditions: Human alphaherpesvirus 1, read-out: EC50 Herpes simplex virus-1 TK- KOS ACVr

Row | Structure (SMILES) | EC50
1 | O=C(O)c1cc(Br)ccc1-n1c(-c2ccccc2)nc2ccccc2c1=O [AA2, 5-Bromo-2-(4-oxo-2-phenyl-4H-quinazolin-3-yl)-benzoic acid] | 58 µg/mL (≈ 138 µM)
2 | O=C(O)c1cc(Br)cc(Br)c1-n1c(-c2ccccc2)nc2ccccc2c1=O [AA3, 3,5-dibromo-2-(4-oxo-2-phenyl-4H-quinazolin-3-yl)-benzoic acid] | 100 µg/mL (≈ 200 µM)
3 | O=c1[nH]c(=O)n([C@H]2C[C@H](O)[C@@H](CO)O2)cc1/C=C/Br [Brivudin, reference compound] | 10 µg/mL (≈ 30 µM)
4 | Nc1ccn(C[C@@H](CO)OCP(=O)(O)O)c(=O)n1 [Cidofovir, reference compound] | 1 µg/mL (≈ 3.58 µM)
5 | O=C(O)c1ccccc1-n1c(-c2ccccc2)nc2c(Br)cc(Br)cc2c1=O [DBR1, 2-(6,8-Dibromo-4-oxo-2-phenyl-4H-quinazolin-3-yl)-benzoic acid] | 100 µg/mL (≈ 200 µM)
6 | O=C(O)c1cc(Br)ccc1-n1c(-c2ccccc2)nc2c(Br)cc(Br)cc2c1=O [DBR2, 5-Bromo-2-(6,8-dibromo-4-oxo-2-phenyl-4H-quinazolin-3-yl)-benzoic acid] | > 20 µg/mL

system: Vaccinia virus; assay: microbe, parasite or virus in culture; assay type: cell-based; conditions: Orthopoxvirus vaccinia, read-out: EC50 Vaccinia virus

Row | Structure (SMILES) | EC50
7 | O=C(O)c1cc(Br)ccc1-n1c(-c2ccccc2)nc2ccccc2c1=O [AA2, 5-Bromo-2-(4-oxo-2-phenyl-4H-quinazolin-3-yl)-benzoic acid] | 100 µg/mL (≈ 237 µM)
8 | O=C(O)c1cc(Br)cc(Br)c1-n1c(-c2ccccc2)nc2ccccc2c1=O [AA3, 3,5-dibromo-2-(4-oxo-2-phenyl-4H-quinazolin-3-yl)-benzoic acid] | 100 µg/mL (≈ 200 µM)
9 | O=c1[nH]c(=O)n([C@H]2C[C@H](O)[C@@H](CO)O2)cc1/C=C/Br [Brivudin, reference compound] | 6 µg/mL (≈ 18 µM)
10 | Nc1ccn(C[C@@H](CO)OCP(=O)(O)O)c(=O)n1 [Cidofovir, reference compound] | 10 µg/mL (≈ 35.8 µM)
11 | O=C(O)c1ccccc1-n1c(-c2ccccc2)nc2c(Br)cc(Br)cc2c1=O [DBR1, 2-(6,8-Dibromo-4-oxo-2-phenyl-4H-quinazolin-3-yl)-benzoic acid] | 100 µg/mL (≈ 200 µM)
12 | O=C(O)c1cc(Br)ccc1-n1c(-c2ccccc2)nc2c(Br)cc(Br)cc2c1=O [DBR2, 5-Bromo-2-(6,8-dibromo-4-oxo-2-phenyl-4H-quinazolin-3-yl)-benzoic acid] | > 20 µg/mL

system: Herpes simplex virus-2 (G); assay: microbe, parasite or virus in culture; assay type: cell-based; conditions: Human alphaherpesvirus 2, read-out: EC50 Herpes simplex virus-2 (G)

Row | Structure (SMILES) | EC50
13 | O=C(O)c1cc(Br)ccc1-n1c(-c2ccccc2)nc2ccccc2c1=O [AA2, 5-Bromo-2-(4-oxo-2-phenyl-4H-quinazolin-3-yl)-benzoic acid] | 58 µg/mL (≈ 138 µM)
14 | O=C(O)c1cc(Br)cc(Br)c1-n1c(-c2ccccc2)nc2ccccc2c1=O [AA3, 3,5-dibromo-2-(4-oxo-2-phenyl-4H-quinazolin-3-yl)-benzoic acid] | 100 µg/mL (≈ 200 µM)
15 | O=c1[nH]c(=O)n([C@H]2C[C@H](O)[C@@H](CO)O2)cc1/C=C/Br [Brivudin, reference compound] | 22 µg/mL (≈ 66 µM)
16 | Nc1ccn(C[C@@H](CO)OCP(=O)(O)O)c(=O)n1 [Cidofovir, reference compound] | 0.8 µg/mL (≈ 2.87 µM)
17 | O=C(O)c1ccccc1-n1c(-c2ccccc2)nc2c(Br)cc(Br)cc2c1=O [DBR1, 2-(6,8-Dibromo-4-oxo-2-phenyl-4H-quinazolin-3-yl)-benzoic acid] | 50 µg/mL (≈ 100 µM)
18 | O=C(O)c1cc(Br)ccc1-n1c(-c2ccccc2)nc2c(Br)cc(Br)cc2c1=O [DBR2, 5-Bromo-2-(6,8-dibromo-4-oxo-2-phenyl-4H-quinazolin-3-yl)-benzoic acid] | > 20 µg/mL

system: HIV-2(ROD); assay: Inhibition of HIV-2 induced cytopathic effect in MT-4 cells; assay type: cell-based; conditions: MT4, 120 h, read-out: IC50a (50% effective concentration, 50% protection of MT-4 cells against the cytopathic effect of HIV)
Procedure, shortened: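 MT-4 cells were kept in RPMI 1640 with 10% heat-inactivated FCS, 2 mM glutamine, 0.1% sodium bicarbonate and 20 µg/ml gentamicin. Virus stocks (HIV-1 IIIB/LAI, HIV-2 ROD) were grown and titred in MT-4 cells and stored at -70°. 100-300 CCID50 were added to cells at 6×10^5 cells/ml with test compound, then incubated 5 d at 37°. Protection from cytopathic effect was read as viable cells by MTT. A reference drug was run alike.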

Row | Structure (SMILES) | EC50
19 | O=C(O)c1cc(Br)ccc1-n1c(-c2ccccc2)nc2ccccc2c1=O [AA2, 5-Bromo-2-(4-oxo-2-phenyl-4H-quinazolin-3-yl)-benzoic acid] | > 88.2 µg/mL
20 | O=C(O)c1cc(Br)cc(Br)c1-n1c(-c2ccccc2)nc2ccccc2c1=O [AA3, 3,5-dibromo-2-(4-oxo-2-phenyl-4H-quinazolin-3-yl)-benzoic acid] | > 125 µg/mL
21 | O=C(O)c1ccccc1-n1c(-c2ccccc2)nc2c(Br)cc(Br)cc2c1=O [DBR1, 2-(6,8-Dibromo-4-oxo-2-phenyl-4H-quinazolin-3-yl)-benzoic acid] | > 83.2 µg/mL
22 | O=C(O)c1cc(Br)ccc1-n1c(-c2ccccc2)nc2c(Br)cc(Br)cc2c1=O [DBR2, 5-Bromo-2-(6,8-dibromo-4-oxo-2-phenyl-4H-quinazolin-3-yl)-benzoic acid] | > 64.2 µg/mL

system: Herpes simplex virus-1 (KOS); assay: microbe, parasite or virus in culture; assay type: cell-based; conditions: Human alphaherpesvirus 1, read-out: EC50 Herpes simplex virus-1 (KOS)

Row | Structure (SMILES) | EC50
23 | O=C(O)c1cc(Br)ccc1-n1c(-c2ccccc2)nc2ccccc2c1=O [AA2, 5-Bromo-2-(4-oxo-2-phenyl-4H-quinazolin-3-yl)-benzoic acid] | 50 µg/mL (≈ 119 µM)
24 | O=C(O)c1cc(Br)cc(Br)c1-n1c(-c2ccccc2)nc2ccccc2c1=O [AA3, 3,5-dibromo-2-(4-oxo-2-phenyl-4H-quinazolin-3-yl)-benzoic acid] | 50 µg/mL (≈ 100 µM)
25 | O=c1[nH]c(=O)n([C@H]2C[C@H](O)[C@@H](CO)O2)cc1/C=C/Br [Brivudin, reference compound] | 0.04 µg/mL (≈ 0.12 µM)
26 | Nc1ccn(C[C@@H](CO)OCP(=O)(O)O)c(=O)n1 [Cidofovir, reference compound] | 0.8 µg/mL (≈ 2.87 µM)
27 | O=C(O)c1ccccc1-n1c(-c2ccccc2)nc2c(Br)cc(Br)cc2c1=O [DBR1, 2-(6,8-Dibromo-4-oxo-2-phenyl-4H-quinazolin-3-yl)-benzoic acid] | 58 µg/mL (≈ 116 µM)
28 | O=C(O)c1cc(Br)ccc1-n1c(-c2ccccc2)nc2c(Br)cc(Br)cc2c1=O [DBR2, 5-Bromo-2-(6,8-dibromo-4-oxo-2-phenyl-4H-quinazolin-3-yl)-benzoic acid] | > 20 µg/mL

system: mock-infected MT-4 cells; assay: Cytotoxicity for mock-infected MT-4 cells; assay type: cell-based; conditions: MTT, printed in both strain rows
Procedure, shortened: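 Mock-infected MT-4 cells were grown in RPMI 1640 with 10% heat-inactivated FCS, 2 mM glutamine, 0.1% sodium bicarbonate and 20 µg/ml gentamicin. Cells (6×10^5 cells/ml) were exposed to test compound, and viability was measured by MTT to derive the 50% cytotoxic concentration. A reference drug was tested the same way.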

Row | Structure (SMILES) | IC50b (50% cytotoxic concentration, reduces viability of mock-infected MT-4 cells by 50%)
29 | O=C(O)c1cc(Br)ccc1-n1c(-c2ccccc2)nc2ccccc2c1=O [AA2, 5-Bromo-2-(4-oxo-2-phenyl-4H-quinazolin-3-yl)-benzoic acid] | 88.20 µg/mL
30 | O=C(O)c1cc(Br)cc(Br)c1-n1c(-c2ccccc2)nc2ccccc2c1=O [AA3, 3,5-dibromo-2-(4-oxo-2-phenyl-4H-quinazolin-3-yl)-benzoic acid] | >125 µg/mL
31 | O=C(O)c1ccccc1-n1c(-c2ccccc2)nc2c(Br)cc(Br)cc2c1=O [DBR1, 2-(6,8-Dibromo-4-oxo-2-phenyl-4H-quinazolin-3-yl)-benzoic acid] | 83.15 µg/mL
32 | O=C(O)c1cc(Br)ccc1-n1c(-c2ccccc2)nc2c(Br)cc(Br)cc2c1=O [DBR2, 5-Bromo-2-(6,8-dibromo-4-oxo-2-phenyl-4H-quinazolin-3-yl)-benzoic acid] | 64.18 µg/mL

system: HEL cultures; assay: not given; conditions: microscopically detectable alteration of normal cell morphology

Row | Structure (SMILES) | Minimum cytotoxic concentration
33 | O=C(O)c1cc(Br)ccc1-n1c(-c2ccccc2)nc2ccccc2c1=O [AA2, 5-Bromo-2-(4-oxo-2-phenyl-4H-quinazolin-3-yl)-benzoic acid] | >100 µg/mL
34 | O=C(O)c1cc(Br)cc(Br)c1-n1c(-c2ccccc2)nc2ccccc2c1=O [AA3, 3,5-dibromo-2-(4-oxo-2-phenyl-4H-quinazolin-3-yl)-benzoic acid] | >100 µg/mL
35 | O=C(O)c1ccccc1-n1c(-c2ccccc2)nc2c(Br)cc(Br)cc2c1=O [DBR1, 2-(6,8-Dibromo-4-oxo-2-phenyl-4H-quinazolin-3-yl)-benzoic acid] | >100 µg/mL
36 | O=C(O)c1cc(Br)ccc1-n1c(-c2ccccc2)nc2c(Br)cc(Br)cc2c1=O [DBR2, 5-Bromo-2-(6,8-dibromo-4-oxo-2-phenyl-4H-quinazolin-3-yl)-benzoic acid] | 100 µg/mL
